The list is not random: actives were taken first. Their share in the collection is about 2.3%.
DNMT1 block – inhibitors of human DNMT1. P26358. DNMT1 molecular beacon, Hinp1I cleavage, fluorescence. inhibition (reported as % activation of signal), % at 10 µM. 360,000 tested, 0.83% active; in the data active means inhibition above about 50%
Rpn11 inh – Rpn11 (human) deubiquitinase inhibition; 360,000 tested, 0.59% active; AID 588493; human 26S proteasome, Ub4-pepOG fluorescence polarization; 20S core pre-blocked with epoxomicin; inhibition, % at 20 µM; O00487;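 active means inhibition at 20 µM, scaled to each plate's controls, above about 33%, limit read from the data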
Scp-1 inhibitor – Scp-1 (human) phosphatase inhibition | 340,000 tested, 0.88% active | Q9GZU7 | inhibition, % at 20 µM | Recombinant Scp1, phosphopeptide, malachite green phosphate absorbance;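 active means inhibition above about 50% at 20 µM, limit read from the data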;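 further: plate controls were DMSO wells with enzyme for no effect and wells lacking enzyme for full effect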
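System: SCP-1 catalytic domain; Reagent: Phospho 17-mer peptide substrate; Doses: one concentration, 20 µM, with 1.0% DMSO; Incubation: 45 min room-temperature reaction, 5 min colour, 30 min stabiliser; Signal: Phosphate-binding colour reagent, absorbance read at 630 nm.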
LMPTP block – blocks human LMPTP phosphatase | P24666 | inhibition, % at 20 µM | AID 651560 | recombinant LMPTP-A, OMFP fluorogenic substrate, fluorescence intensity | 360,000 tested, 0.22% active;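 active means compounds that cut the enzyme signal by at least half of the control window in the single-dose screen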;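 further: plate controls were DMSO wells with enzyme plus substrate for no effect and substrate without enzyme for full effect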
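Assay system: LMPTP-A, protein tyrosine phosphatase of low molecular weight / Medium: pH 6.0 Bis-Tris buffer with DTT and Triton X-100 / Schedule: 50 min enzyme reaction at room temperature, protected from light / Measured by: endpoint fluorescence intensity from OMFP dephosphorylation / Read-out basis: % inhibition relative to no-enzyme and uninhibited control wells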
SUMO1-SIM PPI – SUMO1-SIM interaction modulation; P63165; inhibition, % at 20 µM; AID 602429; 360,000 tested, 0.33% active; SUMO1 binding to a labelled peptide, TR-FRET, 1 h; in the data active means inhibition above about 37%
STEP inh – inhibitors of human striatal-enriched phosphatase STEP. recombinant STEP, OMFP fluorogenic substrate, fluorescence. inhibition, % at 20 µM. 360,000 tested, 0.25% active;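 active means inhibition at 20 µM, scaled per plate between control wells, above about 37%, limit read from the data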;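 further: 0% = DMSO with enzyme and substrate and 100% = substrate only without enzyme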
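material = STEP tyrosine phosphatase | reagent = fluorogenic phosphatase substrate OMFP at 25 µM final | doses = single compound dose of 20 µM, 1% DMSO final | schedule = 20 min reaction, room temperature, in the dark | measured by = fluorescence, 480/540 nm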
* hit, by the source's call; x = not tested or not shown.

SMILES | DNMT1 block | Rpn11 inh | Scp-1 inhibitor | LMPTP block | SUMO1-SIM PPI | STEP inh
CCOc1ccc(S(=O)(=O)Nc2cc(NS(=O)(=O)c3ccc(OCC)cc3)cc(C(=O)O)c2)cc1 | 32 | -8 | 55* | 16 | 17 | 1
COc1cc(C=Nc2cccc(C)c2)c(O)c([N+](=O)[O-])c1 | -11 | 39* | -3 | 2 | -38 | 28
O=C(NCc1ccccn1)C1CCN(C2CCN(Cc3cccc(F)c3)CC2)CC1 | 4 | 5 | x | 0 | 2 | 0
O=C(COC(=O)c1ccc(-c2cnc3ccccc3n2)cc1)c1ccccc1 | 9 | -5 | -10 | -1 | 41* | -2
Cc1ccc(OCC(=O)Nc2nnc(S(=O)(=O)N3CCCCCC3)s2)cc1 | 7 | -1 | -3 | -1 | 6 | 2
COC(=O)CSc1cc(C)nc2ccc(OC)cc12 | -4 | -11 | -7 | 1 | -4 | -1
CC1=C(C(=O)Nc2cccc(C(=O)N3CCC(C(N)=O)CC3)c2)SCCO1 | 1 | 2 | -1 | -1 | -2 | 2
CCOC(=O)/C(C#N)=C/c1ccc(OCC(=O)Nc2ccc(OC)cc2)c(OC)c1 | -15 | 0 | 2 | 2 | -2 | 1
Cc1ccc(-c2nn(-c3cccc(F)c3)cc2CN2CCN(c3ccccn3)CC2)o1 | 0 | 3 | 2 | 2 | 3 | 4
Cc1ccc(C(=O)c2c(C)oc3c2C(=O)C(=O)c2ccccc2-3)cc1 | 52* | 2 | -7 | 4 | 18 | 17
COc1ccccc1-c1noc2ncnc(Nc3cccc(C)c3C)c12 | 8 | -6 | -8 | 0 | 1 | 5
Cc1ccccc1C(=O)NCCCNC(=O)c1ccccc1C | 3 | 5 | -7 | -1 | 2 | 3
COc1ccc(CCn2c(=N)c(C(=O)NCc3ccco3)cc3c(=O)n4ccccc4nc32)cc1OC | 2 | 4 | 12 | 27 | 51* | -1
Cc1ccc([C@@H]2[C@@H]3C(=O)N(C)C(=O)[C@@H]3[C@]3(C)C(=O)N(CC4CC4)CC(=O)N23)o1 | 1 | 0 | 7 | -1 | 4 | -4
CC(C)C[C@@H](COc1ccccc1)N1CCN(Cc2ccccc2)CCC1=O | x | x | -5 | x | x | x
CCOC(=O)c1ccc(N2CC(O)=C(c3nc4ccccc4c(=O)[nH]3)C2=N)cc1 | -3 | 32 | 9 | -1 | 50* | -1
COc1cc(/C=C2/NC(=O)N(c3cccc(Cl)c3)C2=O)ccc1O | 1 | -1 | -1 | 5 | -8 | -2
O=C(Nc1ccncc1NC(=O)c1cccc([N+](=O)[O-])c1)c1cccc([N+](=O)[O-])c1 | 37 | 5 | 9 | 55* | 76* | 30
Cc1ccc(C(=O)O)cc1N1C(=O)c2cccc3c([N+](=O)[O-])ccc(c23)C1=O | 60* | -27 | 10 | 0 | 15 | 1
Nn1c(SCC(=O)Nc2c(F)cc(F)cc2Br)nnc1C1CCCCC1 | -46 | -3 | 0 | 0 | 46* | 4
O=C(O)c1cc(-c2ccc(/C=C3/SC(=S)N(Cc4ccccc4)C3=O)o2)ccc1Cl | 83* | x | 57* | 71* | 36 | -22
COC(=O)c1ccc(CNC(=O)c2ccc(S(=O)(=O)N3CCCC(C)C3)cc2)cc1 (configuration not stated) | 50* | -4 | -8 | 0 | 0 | 3
O=[N+]([O-])c1cc(S(=O)(=O)Nc2ccccc2)ccc1NCc1ccccc1 | -2 | -3 | -5 | 3 | -17 | -4
Cc1ccc(NS(=O)(=O)c2c(C)[nH]c(C)c2C(=O)N2CCCC2)cc1Cl | -2 | -4 | 5 | 1 | -2 | 0
CCOC(=O)C1=C(C)N=c2s/c(=C/c3ccc(OCC(=O)O)cc3)c(=O)n2C1c1ccc(F)cc1 (configuration not stated) | 1 | 13 | 27 | 1 | -5 | 5
CCc1ccc(Nc2n[n+](-c3ccccc3)c(-c3c(Cl)cccc3Cl)s2)cc1 | 0 | -3 | 20 | 71* | -34 | 3
CCC(C)(C)NC(=O)CN(CC1CCCO1)C(=O)CCC(=O)Nc1nccs1 (configuration not stated) | 0 | 4 | 22 | 1 | 47* | -1
Cc1cc(C(=O)NC2CCCc3c2cnn3-c2ccc(C)c(C)c2)n(C)n1 (configuration not stated) | 1 | -3 | 79* | 1 | -2 | 0

Screening data deposited in PubChem by Sanford-Burnham Center for Chemical Genomics.
